Consider 99 compounds from ChEMBL document CHEMBL4513216, “Probing the Open Global Health Chemical Diversity Library for Multistage-Active Starting Points for Next-Generation Antimalarials” (ACS Infect Dis, 2020).

Each structure is given as a SMILES string.

A short description of the data set: Toxicity liver stage against HepG2, at 10uM. The data set is classed as cell-based. More on the design: test concentration 10 uM, cell line HepG2-A16-CD81EGFP. The note with it: human, HepG2-A16-CD81EGFP cells; read-out: INHIBITION
The method in brief:
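Uninfected HepG2-A16-CD81EGFP cells, 3 × 10^3 per well, 1536-well, plated on prespotted compound at 10 μM final, parasite-free screening media added to match infected plates; puromycin 10 μM positive, DMSO 0.5% negative; run in parallel with 48 h PbLuc assay at 37 °C, 5% CO2; viability by CellTiter-Glo luminescence, normalized to controls.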
For the compound `Cc1ccc(CNC2(Cc3cc(C(C)(C)O)on3)COC2)o1`, the cytotoxicity at 10 µM was -1.18%.
For the compound `Cc1ccc(-n2nc(C)c3c(C)cc(OCC(=O)NC(C)C)nc32)cc1`, the cytotoxicity at 10 µM was -3.61%.
Turning to `COc1c(C(=O)N2CCOCC2)cnc2c1c(C)nn2C`, the cytotoxicity at 10 µM was determined as 1.64%.
With `CNC(=O)CN1C(=O)CCC12CCCN(CCc1ccccc1)C2` (centres undefined), the cytotoxicity at 10 µM is 1.35%.
For the compound `CC(=O)N1CCCC2(CCN(c3ccccc3)C2=O)C1` (centres undefined), the cytotoxicity at 10 µM was 1.91%.
With `Cc1cc(C(=O)N2CC[C@@H](O)[C@@H]2Cc2ccccc2)no1`, the cytotoxicity at 10 µM was -1.36%.
Turning to `CCN1CCC2(COCc3c(C)nc(N(C)C)nc32)C1` (centres undefined), the cytotoxicity at 10 µM came out at 5.76%.
The result for `CCn1c(SCC(=O)N2CCOCC2)nc2cc(C)[nH]c2c1=O` reads 7.72%.
Consider `CCn1c(=O)c2cc(S(N)(=O)=O)ccc2n(CC)c1=O`, for which the cytotoxicity at 10 µM is -13.4%.
With `CC(C)c1cc2c(s1)NC(c1ccccn1)NC2=O` (centres undefined), the cytotoxicity at 10 µM was -0.378%.
As for `Fc1cccc(Cl)c1CNCCCOc1ccccn1`, the cytotoxicity at 10 µM was -3.33%.
Next, `CCCC(=O)NCCCn1ncc2c(C)cccc21`: 8.6%; `CC(C)CNC(=O)c1nnsc1-c1ccccc1`: 10.3%; `COc1ccc(C2CN(c3cc(C)ncn3)CCN2C(C)=O)cc1` (centres undefined): 0.23%.
The result for `CNC(=O)c1ccc(C2CN(Cc3ccc(F)cc3)CCO2)nc1` (centres undefined) reads -0.378%; that for `CC(C)c1nc(O)c2nnn(C[C@H]3CCCN(Cc4cccs4)C3)c2n1`, 10.8%; that for `COc1ccc(N2CCN(C(=O)OC(C)(C)C)C(C(=O)O)C2)cc1` (centres undefined), -0.318%.
As to `CC(=O)N1CCC(c2ccnc(Nc3cc(C(F)(F)F)ccn3)n2)C1` (centres undefined), the cytotoxicity at 10 µM is 11%.
Next, `COCC(=O)N1CC(c2csc(NC(C)=O)n2)C1`: -8.8%.
Next, `CC1(C(=O)N2CCOCC2)CN(Cc2cccnc2)CCO1` (centres undefined): -9%; `Cc1c(C(=O)N2CCCC(n3nnc4cc(F)ccc43)C2)cnn1C` (centres undefined): -18.3%.
Regarding `Cc1cn[nH]c1C1CCCCN1C(=O)CCc1ccc(F)cc1` (centres undefined), the cytotoxicity at 10 µM came to 1.52%.
As for `COC(=O)CC(NC(=O)c1cccc(N2CCCC2=O)c1)C(=O)OC` (centres undefined), the cytotoxicity at 10 µM is -55.6%.
As for `CC1CCN(C(=O)c2cn(-c3ccc(C(F)(F)F)cn3)nn2)CC1`, the cytotoxicity at 10 µM is -53.1%.
For `Cc1cc(C)n(CC(C)CNC(=O)NCc2ccco2)n1` (centres undefined), the cytotoxicity at 10 µM was -2.58%.
As to `CC(C)N(C)C(=O)C1CSCN1S(=O)(=O)c1ccccc1F` (centres undefined), the cytotoxicity at 10 µM was 8.65%.
Consider `CCOCCN1CCN(c2ccc(C#N)cn2)CC1CC` (centres undefined), for which the cytotoxicity at 10 µM was 1.02%.
Take `CCn1cnnc1CNS(=O)(=O)N1CCCC1c1ccc(C)o1` (centres undefined): the cytotoxicity at 10 µM is -144%.
Turning to `Cc1ccc(NC(=O)NCC2CCS(=O)(=O)C2)cc1Cl` (centres undefined), the cytotoxicity at 10 µM came to 6.93%.
`CCN(CC)c1ccc(CNC(=O)N2CCC(C#N)CC2)cc1`: the cytotoxicity at 10 µM was -11.4%.
Regarding `COCCS(=O)(=O)NCc1ccc(N(C)C)c(C)c1`, the cytotoxicity at 10 µM was -8.35%.
As to `CC(C)c1csc(C(=O)N(C)c2ccc(Br)cn2)n1`, the cytotoxicity at 10 µM came out at 3.33%.
For `COc1cc(C)ccc1OCCC(=O)N1CCC(N2CC=CC2)C1` (centres undefined), the cytotoxicity at 10 µM came out at 6.99%.
Next, `Cn1cc(C(=O)N2CCCC2c2ccc3c(c2)OCO3)ccc1=O` (centres undefined): -14.8%; `CCOCCCC(=O)NCc1ccnc(N2CCN(C)CC2)c1`: -10.9%.
Take `CCN(Cc1ccco1)C(C)c1nc(C(C)(C)C)no1` (centres undefined): the cytotoxicity at 10 µM turned out to be 0.623%.
Consider `CNS(=O)(=O)CC(=O)N1CCCc2cc(Br)ccc21`, for which the cytotoxicity at 10 µM was -12.5%.
The result for `CC(C)(C(=O)NCCCC(N)=O)c1cccc(Br)c1` reads 4.23%.
Take `O=C(Nc1cccc(F)c1)C1CCN(Cc2noc(C3CC3)n2)CC1`: the cytotoxicity at 10 µM was 13.2%.
On to `CCn1cc(S(=O)(=O)NCC(OC)c2ccccc2)cn1` (centres undefined), for which the cytotoxicity at 10 µM was determined as 1.64%.
For the compound `Fc1cccnc1N1CCCC(c2nccs2)C1` (centres undefined), the cytotoxicity at 10 µM was found to be 1.48%.
With `CCc1nccn1C1CCCN(C(=O)c2ccn(C)c(=O)c2)C1` (centres undefined), the cytotoxicity at 10 µM stood at 17%.
As to `CCCS(=O)(=O)N1CCC(NC(=O)c2cc(CC)c(C)s2)CC1`, the cytotoxicity at 10 µM was -4.61%.
In the case of `Cc1ccc(NC(=O)Cc2c(C)nc3c(c2C)c(=O)[nH]n3C)cc1F`, the cytotoxicity at 10 µM is 6.87%.
`CCCN(C1CCc2ccccc2C1)S(C)(=O)=O` (centres undefined): the cytotoxicity at 10 µM came to 0.595%.
As to `N#Cc1cccc(OCCN2CCCC2C(=O)NCC(F)(F)F)c1` (centres undefined), the cytotoxicity at 10 µM is -5.88%.
With `Cc1cc(=O)n(C)cc1NC(=O)CC1CCC1`, the cytotoxicity at 10 µM was -9.64%.
The result for `CN(C(=O)CN1CCCC1c1cnn(C)c1)C(C)(C)C#N` (centres undefined) reads -1.37%; that for `CCOCC(=O)N1CC(=O)Nc2cc(Br)ccc21`, 8.09%; that for `CCSc1ccc(C(C)NC(=O)CCS(C)(=O)=O)cc1` (centres undefined), 2.18%.
In the case of `CC(C)N(Cc1cccnc1)C(=O)CSc1ccc(C#N)cc1`, the cytotoxicity at 10 µM worked out at 3.18%.
Regarding `O=C(NCc1cccnc1N1CCCCC1)c1ccc2cc[nH]c2c1`, the cytotoxicity at 10 µM is 4.1%.
Regarding `CC(Nc1ccc(CCN2CCOCC2)cc1)C(=O)N(C)CCC#N` (centres undefined), the cytotoxicity at 10 µM is -8.93%.
Turning to `O=S(=O)(CC1CCOCC1)NCc1ccnc(O)c1`, the cytotoxicity at 10 µM is -5.47%.
The result for `CCOC(C)c1noc(CN(C)C(=O)c2cc3ccccn3c2)n1` (centres undefined) reads 7.17%.
Take `CS(=O)(=O)NCC(=O)NC1CCc2nccn2C1` (centres undefined): the cytotoxicity at 10 µM was determined as 16.2%.
Consider `Cn1cccc1C1CCCN1C(=O)NCCCn1cccn1` (centres undefined), for which the cytotoxicity at 10 µM was found to be 19.2%.
With `C[C@H](NS(C)(=O)=O)C(=O)NCc1cc(-c2ccco2)n[nH]1`, the cytotoxicity at 10 µM was -8.27%.
As for `CC(C)CNc1nccc(-c2cnc3sc(Cl)cn3c2=O)n1`, the cytotoxicity at 10 µM is -0.723%.
As to `COCC(C)NCc1ccc2[nH]c(C)c(C)c2c1` (centres undefined), the cytotoxicity at 10 µM is -3.06%.
For `O=C(c1ccc2nccnc2c1)N1C[C@@H](CN2CCCC2)[C@@H](CO)C1`, the cytotoxicity at 10 µM stood at 4.23%.
Take `CSc1ccccc1C(=O)N(C)C1CCCN(CCc2ccccc2)C1` (centres undefined): the cytotoxicity at 10 µM was -8.52%.
Regarding `Cc1cccc(C(C(=O)N(C)Cc2cc(C)no2)N(C)C)c1` (centres undefined), the cytotoxicity at 10 µM worked out at 4.94%.
Next, `CCn1cc(CN2CCC3(CC2)c2ccccc2CC3O)cn1` (centres undefined): 5.54%; `Cc1ccc(N2CCN(C(=O)CCc3ccc(O)cc3)CC2=O)cc1`: -2.36%; `COc1cc(N2CCCC(c3nccn3Cc3cccnc3)C2)ncn1` (centres undefined): -1.86%.
Turning to `Cc1[nH]ccc1C(=O)N1CCCC(c2ccc(C(=O)O)cc2)C1` (centres undefined), the cytotoxicity at 10 µM was -0.591%.
Regarding `O=C(NC[C@@H]1CCCO1)c1ccc(S(=O)(=O)N[C@@H]2CCNC2)cc1`, the cytotoxicity at 10 µM was -42.2%.
In the case of `CC(C)C[C@H](NCc1cc(O)c2cccc(F)c2n1)C(N)=O`, the cytotoxicity at 10 µM is 5.71%.
Take `O=C(CSCC1CC1)N1CCCC(c2nccn2Cc2ccccn2)C1` (centres undefined): the cytotoxicity at 10 µM stood at 1.34%.
`O=C1NCC2(CCCN(c3ncnc4c3CCC4)CC2)O1` (centres undefined): the cytotoxicity at 10 µM was -0.718%.
Turning to `O=C(C1CC(=O)N(c2ccccc2)C1)N1CCC2(CC1)OCCO2` (centres undefined), the cytotoxicity at 10 µM was found to be 1.87%.
For `CCCS(=O)(=O)N1CCCC(c2cccc(C(=O)O)c2)C1` (centres undefined), the cytotoxicity at 10 µM was 6.09%.
Turning to `Cc1cccc(Cn2cc(C)c(N)n2)c1`, the cytotoxicity at 10 µM was -4.14%.
Next, `CNc1cncc(C2CCCN2Cc2c[nH]cn2)n1` (centres undefined): 0.192%; `CC(=O)N(Cc1ncc(C(C)C)o1)C1CCN(Cc2cc(C)on2)C1` (centres undefined): -6.78%.
Consider `Cc1cnn(CCNCc2nnc(Cc3ccccc3)o2)c1`, for which the cytotoxicity at 10 µM was -8.63%.
Take `CC(C(=O)NCCOc1ccccc1)n1cncn1` (centres undefined): the cytotoxicity at 10 µM is -6.85%.
Regarding `COCCCN1CCCC1c1noc(C2CC2)n1` (centres undefined), the cytotoxicity at 10 µM is -11.5%.
As to `CNC(=O)COc1ccc(CNCc2c(C)nn(C)c2N(C)C)cc1`, the cytotoxicity at 10 µM was -5.92%.
With `OC(CNCCn1cccn1)c1ccc(C(F)(F)F)cc1` (centres undefined), the cytotoxicity at 10 µM was -5.4%.
On to `Cc1nn(C)c(C)c1C1CCCN1C(=O)c1cnccn1` (centres undefined), for which the cytotoxicity at 10 µM is -15.7%.
`COc1c(C)cnc(CN(C)C(=O)c2ccccc2F)c1C`: the cytotoxicity at 10 µM is -9.11%.
Consider `Cc1cnn(CCNCCCOc2ccccc2)c1`, for which the cytotoxicity at 10 µM was -11.8%.
For `COc1ccc(C(=O)NS(=O)(=O)c2ccc(C#N)cc2C(F)(F)F)cc1`, the cytotoxicity at 10 µM was -10.5%.
For `O=C(NCc1cc[nH]n1)NCC(O)c1ccc(F)cc1F` (centres undefined), the cytotoxicity at 10 µM is 1.78%.
In the case of `CC(=O)N1CCCN(C(=O)NCCc2cc(Cl)cc(Cl)c2)CC1`, the cytotoxicity at 10 µM was determined as 4.55%.
As for `Cc1ccc(N2CCCC(NCC(=O)Nc3cc(C)no3)C2)nn1` (centres undefined), the cytotoxicity at 10 µM came to 3.61%.
On to `CCNC(c1cccnc1)c1cc(C)cc(C)c1` (centres undefined), for which the cytotoxicity at 10 µM was 2.77%.
The result for `O=C(CCc1ccccc1)N1CCC(N2CCNC2=O)CC1` reads 5.49%; that for `CC(C)c1ccsc1C(=O)N1CCCN(Cc2cscn2)CC1`, 4.07%.
For the compound `CCN(CC)C(=O)C1CCC2(CCNCC2)CO1` (centres undefined), the cytotoxicity at 10 µM was -146%.
For the compound `CC(=O)N1CCN(Cc2nccs2)CC2(CC(=O)N(C)C2)C1` (centres undefined), the cytotoxicity at 10 µM worked out at 3.03%.
On to `O=C(CN1CC(c2nc(Cc3ccccc3)no2)C1)NCC1CCCO1` (centres undefined), for which the cytotoxicity at 10 µM is -6.06%.
Turning to `O=C(NCC1CCOCC1)[C@@H]1C[C@@H]2CCN(Cc3ccco3)C[C@H]2O1`, the cytotoxicity at 10 µM is -8.09%.
On to `CCCNCc1cn(C)nc1-c1cccnc1`, for which the cytotoxicity at 10 µM came to 6.36%.
Take `CC(C)NC(=O)N1CCOC2(CCCN(c3ncccc3F)C2)C1` (centres undefined): the cytotoxicity at 10 µM is -4.45%.
Take `COCC1Cn2nnc(-c3cnn(C)c3)c2CN1Cc1cccs1` (centres undefined): the cytotoxicity at 10 µM turned out to be 6.24%.
Regarding `Cc1cnc(N2CC[C@H]3[C@@H]2CCC(=O)N3c2ccccc2)nc1`, the cytotoxicity at 10 µM is 4.15%.
